{"source": "ChEMBL document CHEMBL1130174", "about": "“Pyrrolidine-3-carboxylic acids as endothelin antagonists. 2. Sulfonamide-based ETA/ETB mixed antagonists” (J Med Chem, 1997)", "key": {"Endothelin-1 receptor [1]": {"biological_target": "T1, Endothelin-1 receptor (Homo sapiens, UniProt P25101)", "T1 sequence (P25101 whole entry)": "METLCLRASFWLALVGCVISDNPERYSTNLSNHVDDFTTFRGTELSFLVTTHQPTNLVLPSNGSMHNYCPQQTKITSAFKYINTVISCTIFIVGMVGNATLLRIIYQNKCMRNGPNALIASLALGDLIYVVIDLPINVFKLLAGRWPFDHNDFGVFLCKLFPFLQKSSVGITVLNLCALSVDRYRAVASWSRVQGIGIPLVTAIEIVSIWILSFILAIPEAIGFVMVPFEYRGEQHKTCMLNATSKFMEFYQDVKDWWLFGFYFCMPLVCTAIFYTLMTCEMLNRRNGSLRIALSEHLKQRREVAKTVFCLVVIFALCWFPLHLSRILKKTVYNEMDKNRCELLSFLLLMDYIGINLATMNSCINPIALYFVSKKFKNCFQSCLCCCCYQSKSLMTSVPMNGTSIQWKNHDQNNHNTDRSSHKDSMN", "assay": "Ability to displace endothelin ([125I]ET1) from human Endothelin A receptor", "method_in_brief": "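Membranes from CHO cells stably transfected with human ETA, prepared at 4 °C and stored at -80 °C. Buffer: 20 mM Tris pH 7.4, 100 mM NaCl, 10 mM MgCl2, 0.2% BSA, protease inhibitors. Bound ligand separated by glass-fibre filtration. Nonspecific binding with 1 µM unlabeled ET-1. IC50 is the mean of at least two determinations.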"}, "[2]": {"assay": "Oral bioavailability in rat", "format": "ADME, organism-based", "details": "in vivo"}, "[3]": {"assay": "Half-life is obtained after intravenous dosing of rats.", "format": "ADME, organism-based", "details": "rat, in vivo"}, "[4]": {"biological_target": "T2, Endothelin receptor type B (Homo sapiens, UniProt P24530)", "T2 sequence (P24530 whole entry)": "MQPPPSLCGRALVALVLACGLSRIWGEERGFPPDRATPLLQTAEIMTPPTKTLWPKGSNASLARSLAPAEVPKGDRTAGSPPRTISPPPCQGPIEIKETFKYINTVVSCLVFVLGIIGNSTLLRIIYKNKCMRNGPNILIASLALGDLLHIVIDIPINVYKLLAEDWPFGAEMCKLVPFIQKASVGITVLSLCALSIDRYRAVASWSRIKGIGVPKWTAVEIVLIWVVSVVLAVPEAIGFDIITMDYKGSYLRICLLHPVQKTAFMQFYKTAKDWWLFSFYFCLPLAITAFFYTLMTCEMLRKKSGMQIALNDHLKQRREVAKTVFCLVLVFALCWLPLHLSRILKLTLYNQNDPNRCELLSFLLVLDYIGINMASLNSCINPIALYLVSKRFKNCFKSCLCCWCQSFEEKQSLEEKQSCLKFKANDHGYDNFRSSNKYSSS", "assay": "Ability to displace endothelin ([125I]ET1) from human Endothelin B receptor"}, "[5]": {"assay": "Ratio of endothelin A receptor and endothelin B receptor."}, "Rattus norvegicus": {"tested_on": "Rattus norvegicus", "assay": "(§1) Total drug exposure is determined after oral dosing in rats.", "format": "ADME, organism-based", "set-up": "concentration or dose not given beside the values", "details": "in vivo"}, "Endothelin-1 receptor [6]": {"biological_target": "T3, Endothelin-1 receptor (Rattus norvegicus, UniProt P26684)", "T3 sequence (P26684 whole entry)": "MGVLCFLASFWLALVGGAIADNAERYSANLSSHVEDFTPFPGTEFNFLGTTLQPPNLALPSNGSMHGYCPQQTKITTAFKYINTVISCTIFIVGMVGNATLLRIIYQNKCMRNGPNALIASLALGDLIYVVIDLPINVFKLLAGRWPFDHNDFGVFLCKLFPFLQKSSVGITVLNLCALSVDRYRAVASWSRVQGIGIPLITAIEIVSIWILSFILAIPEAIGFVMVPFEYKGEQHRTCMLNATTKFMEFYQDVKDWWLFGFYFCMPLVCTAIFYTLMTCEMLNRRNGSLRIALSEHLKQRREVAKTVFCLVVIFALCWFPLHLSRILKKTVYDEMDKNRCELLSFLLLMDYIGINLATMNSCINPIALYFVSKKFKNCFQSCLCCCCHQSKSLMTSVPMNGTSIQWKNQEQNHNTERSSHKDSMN", "assay": "Ability to displace endothelin ([125I]ET1) from endothelin A receptor derived from MMQ cells of rodent.", "format": "cell-based, Rodentia sp."}, "Endothelin-1 receptor [7]": {"biological_target": "T1, Endothelin-1 receptor", "assay": "Binding assay performed using human Endothelin A receptor (hETA) expressed in chinese hamster ovary cells(CHO).", "format": "cell-based"}, "[8]": {"biological_target": "T4, Endothelin receptor type B (Sus scrofa, UniProt P35463)", "T4 sequence (P35463 whole entry)": "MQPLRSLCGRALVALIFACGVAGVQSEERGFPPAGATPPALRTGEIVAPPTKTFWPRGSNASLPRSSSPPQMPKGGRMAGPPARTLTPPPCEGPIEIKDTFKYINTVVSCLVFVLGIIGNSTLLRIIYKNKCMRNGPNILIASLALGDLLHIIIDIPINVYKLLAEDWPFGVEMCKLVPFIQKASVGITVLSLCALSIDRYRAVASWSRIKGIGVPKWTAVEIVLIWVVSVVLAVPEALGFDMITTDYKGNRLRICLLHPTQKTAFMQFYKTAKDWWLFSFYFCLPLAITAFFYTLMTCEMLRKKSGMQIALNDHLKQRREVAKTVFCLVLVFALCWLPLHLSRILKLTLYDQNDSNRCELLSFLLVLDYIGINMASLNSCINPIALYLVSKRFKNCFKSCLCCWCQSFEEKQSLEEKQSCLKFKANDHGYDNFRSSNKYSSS", "assay": "Ability to displace endothelin ([125I]ET-3) from endothelin B receptor derived from cerebellar tissue of porcine."}, "[9]": {"assay": "Maximum drug concentration is determined after oral dosing in rats.", "format": "ADME, organism-based", "set-up": "route oral", "details": "rat, in vivo"}, "[10]": {"assay": "Half-life is obtained after oral dosing of rats.", "format": "ADME, organism-based", "details": "rat, in vivo"}, "[11]": {"biological_target": "T2, Endothelin receptor type B", "assay": "Binding assay performed using human Endothelin B receptor (hETB) expressed in chinese hamster ovary cells(CHO)", "format": "cell-based"}, "[12]": {"biological_target": "T2, Endothelin receptor type B", "assay": "Ability to block the ET-1-induced hydrolysis of inositol phosphate in Endothelin B receptor of chinese hamster ovary(CHO) cells.", "format": "functional"}, "[13]": {"assay": "as §1", "format": "ADME, organism-based", "set-up": "concentration or dose not given beside the values", "details": "rat, in vivo"}}, "note": "Square brackets hold non-standard residues; d marks the D form. Peptide text beside a SMILES is read from it. * marks the point of attachment. Piperazinyl(4-Ph) = c1ccc(N2CCN(*)CC2)cc1; dGly(2-thienyl) = N[C@@H](C(=O)O)c1cccs1"}
{"smiles": "CCCOc1ccc2c(c1)[C@@H](c1ccc(OC)cc1OCCO)[C@H](C(=O)O)[C@H]2c1ccc2c(c1)OCO2", "values": [{"measurement": "Ki", "setting": "Endothelin-1 receptor [1]", "value": 1.1, "unit": "nM"}, {"measurement": "bioavailability", "setting": "[2]", "value": 60, "unit": "%"}, {"measurement": "half-life", "setting": "[3]", "value": 2, "unit": "h"}, {"measurement": "Ki", "setting": "[4]", "value": 110, "unit": "nM"}, {"measurement": "Ratio", "setting": "[5]", "value": 100}]}
{"smiles": "CCCc1cc(C(=O)O)ccc1OC(C(=O)NS(=O)(=O)c1ccc(C(C)C)cc1)c1ccc2c(c1)OCO2", "note": "[L-754142]", "values": [{"measurement": "IC50", "setting": "Endothelin-1 receptor [1]", "value": 0.26, "unit": "nM"}, {"measurement": "bioavailability", "setting": "[2]", "value": 60, "unit": "%"}, {"measurement": "half-life", "setting": "[3]", "value": 2, "unit": "h"}, {"measurement": "IC50", "setting": "[4]", "value": 4.4, "unit": "nM"}, {"measurement": "Ratio", "setting": "[5]", "value": 17}]}
{"smiles": "CCCN(CCN1C[C@H](c2ccc3c(c2)OCO3)[C@@H](C(=O)O)[C@@H]1c1ccc(OC)c(F)c1)S(=O)(=O)CCCCl", "note": "(stereo in doubt; 15d)", "values": [{"measurement": "AUC", "setting": "Rattus norvegicus", "value": 2.2, "unit": "µg·h/mL"}, {"measurement": "IC50", "setting": "Endothelin-1 receptor [6]", "value": 0.094, "unit": "nM"}, {"measurement": "bioavailability", "setting": "[2]", "value": 25, "unit": "%"}, {"measurement": "IC50", "setting": "Endothelin-1 receptor [7]", "value": 0.07, "unit": "nM"}, {"measurement": "IC50", "setting": "[8]", "value": 0.2, "unit": "nM"}, {"measurement": "half-life", "setting": "[3]", "value": 14, "unit": "h"}, {"measurement": "Cmax", "setting": "[9]", "value": 0.4, "unit": "µg/mL"}, {"measurement": "half-life", "setting": "[10]", "value": 9.6, "unit": "h"}, {"measurement": "IC50", "setting": "[11]", "value": 0.14, "unit": "nM"}, {"measurement": "IC50", "setting": "[12]", "value": 0.83, "unit": "nM"}]}
{"smiles": "CCCOc1ccc2c(c1)[C@@H](c1ccc(OC)cc1OCC(=O)O)[C@H](C(=O)O)[C@H]2c1ccc2c(c1)OCO2", "note": "[SB-209670]", "values": [{"measurement": "Ki", "setting": "Endothelin-1 receptor [1]", "value": 0.2, "unit": "nM"}, {"measurement": "Ki", "setting": "[4]", "value": 18, "unit": "nM"}, {"measurement": "Ratio", "setting": "[5]", "value": 90}]}
{"smiles": "CC(C)C[C@@H]1NC(=O)[C@@H](c2cccs2)NC(=O)[C@H](CC(=O)O)NC(=O)[C@H](CC(=O)N2CCN(c3ccccc3)CC2)NC(=O)[C@@H](CC(=O)O)NC(=O)[C@@H](Cc2c[nH]c3ccccc23)NC1=O", "note": "(cyclo(D(Piperazinyl(4-Ph))D[dGly(2-thienyl)]L[dW][dD]))", "values": [{"measurement": "IC50", "setting": "Endothelin-1 receptor [1]", "value": 0.24, "unit": "nM"}, {"measurement": "half-life", "setting": "[3]", "value": 0.5, "unit": "h"}, {"measurement": "IC50", "setting": "[4]", "value": 130, "unit": "nM"}, {"measurement": "Ratio", "setting": "[5]", "value": 540}]}
{"smiles": "CCCCCS(=O)(=O)N(CCC)CCN1C[C@H](c2ccc3c(c2)OCO3)[C@@H](C(=O)O)[C@@H]1c1ccc(OC)c(F)c1", "note": "(stereo in doubt; 15b)", "values": [{"measurement": "AUC", "setting": "Rattus norvegicus", "value": 11.2, "unit": "µg·h/mL"}, {"measurement": "bioavailability", "setting": "[2]", "value": 54, "unit": "%"}, {"measurement": "IC50", "setting": "[8]", "value": 0.29, "unit": "nM"}, {"measurement": "half-life", "setting": "[3]", "value": 5, "unit": "h"}, {"measurement": "Cmax", "setting": "[9]", "value": 2.4, "unit": "µg/mL"}, {"measurement": "half-life", "setting": "[10]", "value": 8.1, "unit": "h"}, {"measurement": "IC50", "setting": "[11]", "value": 0.28, "unit": "nM"}, {"measurement": "IC50", "setting": "[12]", "value": 1.28, "unit": "nM"}]}
{"smiles": "CCCCS(=O)(=O)N(CCC)CCN1C[C@H](c2ccc3c(c2)OCO3)[C@@H](C(=O)O)[C@@H]1c1ccc(OC)c(F)c1", "note": "(stereo in doubt; 15a)", "values": [{"measurement": "AUC", "setting": "[13]", "value": 3.7, "unit": "µg·h/mL"}, {"measurement": "bioavailability", "setting": "[2]", "value": 31, "unit": "%"}, {"measurement": "IC50", "setting": "[8]", "value": 0.32, "unit": "nM"}, {"measurement": "half-life", "setting": "[3]", "value": 6.9, "unit": "h"}, {"measurement": "Cmax", "setting": "[9]", "value": 1.1, "unit": "µg/mL"}, {"measurement": "half-life", "setting": "[10]", "value": 7.3, "unit": "h"}, {"measurement": "IC50", "setting": "[11]", "value": 0.47, "unit": "nM"}, {"measurement": "IC50", "setting": "[12]", "value": 0.6, "unit": "nM"}]}
